Assay results as given in paper PMC7124310 (Peptides, 2003).
No end group written: not given here.

Legend:
E. coli O18:K1:H7 Bort = assay: MIC, microdilution susceptibility test; format: cell-based, Escherichia coli; conditions: strain used in peritonitis model; Mueller–Hinton broth
In short: (§1)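 Strains were stored at −80 °C and subcultured in LB broth before use. MIC was determined by broth microdilution following NCCLS guidelines in Mueller–Hinton broth with logarithmic-phase bacteria. Values are the mean of at least four independent experiments.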

Gram-positive strains = assay: MIC, microdilution susceptibility test, Gram-positive isolates; format: cell-based; conditions: Gram-positive strains (Fig. 1 and Table 2)
In short: as §1

[1] = system: A. baumannii and P. aeruginosa; assay: MIC, microdilution susceptibility test; format: cell-based, Acinetobacter baumanni, Pseudomonas aeruginosa; conditions: clinical isolates (Fig. 2)
In short: as §1

P. aeruginosa ATCC 27853 = assay: MIC, microdilution susceptibility test; format: cell-based, Pseudomonas aeruginosa; conditions: strain used in peritonitis model; Mueller–Hinton broth
In short: as §1

S. aureus MRSA = assay: MIC, microdilution susceptibility test; format: cell-based, Staphylococcus aureus; conditions: strain used in peritonitis model; Mueller–Hinton broth
In short: as §1

[2] = system: Gram-negative and -positive clinical isolates; assay: MIC, microdilution susceptibility test, whole panel of clinical isolates; format: cell-based; conditions: 53 bacterial isolates incl. antibiotic-resistant strains
In short: as §1

mammalian cells = conditions: cited from earlier work
Vero76 cells = assay: Peptide cytotoxicity, neutral red uptake assay; format: cell-based; conditions: for Cell survival: 30 min at 37°C, neutral red uptake after 48 h, uninfected cells
In short: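 Confluent uninfected Vero76 monolayers (MEM, 10% FCS, penicillin/streptomycin) were exposed to test peptide (0.5–50 μM range, in MEM) for 30 min at 37 °C, 5% CO2. Cells were washed and kept 48 h in growth medium, then given 50 μg/ml neutral red for 3 h. They were fixed in formaldehyde/CaCl2, the dye was extracted with acidified ethanol, and A550 was read. Triplicates, two experiments.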

[3] = system: human herpes simplex virus type 1 (HSV-1); assay: Virus yield inhibition assay; format: cell-based, HSV-1 in Vero76 cells; conditions: mean of two independent experiments in triplicate
In short: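 Confluent Vero76 monolayers were infected with 10^4 […] HSV-1 together with test peptide in MEM for 30 min at 37 °C, washed with PBS, and incubated 24 h. They were freeze-thawed three times. Ten-fold supernatant dilutions were adsorbed 1 h onto fresh monolayers under a 0.8% carboxymethylcellulose/2% FCS overlay for 3 days. Plaques were stained with crystal violet and counted as % inhibition versus untreated controls. Triplicates, repeated.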

[4] = 12 mg/kg peptide i.v.; cited from earlier work
Gram-negative species = assay: MIC, microdilution susceptibility test, Gram-negative isolates; format: cell-based; conditions: Gram-negative species (Fig. 2 and Table 2)
In short: as §1

In vivo toxicity, i.v. = assay: In vivo toxicity, i.v.; set-up: species or system male Balb/c mice; conditions: single dose, Litchfield and Wilcoxon
In short: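 Male Balb/c mice (about 20 g, 4 weeks old) received a single i.v. injection of increasing doses of test peptide in sterile PBS, with vehicle-only controls. Behaviour and survival were monitored for 7 days. LD50 was calculated by the Litchfield–Wilcoxon method.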

In the case of “GGLRSLGRKILRAWKKYGPQATPATRQ-NH2 [mBMAP-28]”, the MIC (E. coli O18:K1:H7 Bort) was 2 µM, the MIC values (Gram-positive strains) was greater than 32 µM and the MICs [1] was 0.25 to 1 µM. For the same substance, the MIC (P. aeruginosa ATCC 27853) was 2 µM and the MIC (S. aureus MRSA) was greater than 32 µM.

For “GGLRSLGRKILRAWKKYGPIIVPIIRI-NH2 [BMAP-28]”, the MIC (E. coli O18:K1:H7 Bort) was 2 µM, the “MIC values in most cases” value [2] was 1 to 8 µM and the MIC values (Gram-positive strains) was 1 to 8 µM. For the same substance, the “concentration range toxic to mammalian cells” value (mammalian cells) was “above 10 μM”, the MIC (P. aeruginosa ATCC 27853) was 2 µM and the MIC (S. aureus MRSA) was 2 µM. The Cell survival (Vero76 cells; 0.5 μM peptide) was 100%, the “cells taking up the neutral red dye (cytotoxicity)” value (Vero76 cells; 5 μM peptide) was 17% and the Cell survival (Vero76 cells; 5 μM peptide) was 83%. It also gave a Cell survival (Vero76 cells; 50 μM peptide) of 5%, a Virus yield inhibition ([3]; 0.5 μM peptide) of 10% and a Virus yield inhibition ([3]; 5 μM peptide) of 72%.

For GRFKRFRKKFKKLFKKLS-NH2 [BMAP-27(1–18)], the MIC (E. coli O18:K1:H7 Bort) is listed as 8 µM, the “cytotoxic and haemolytic activities” value (mammalian cells) is listed as “virtually devoid” and the MIC (P. aeruginosa ATCC 27853) is listed as 2 µM. It also gave an MIC (S. aureus MRSA) of 4 to 8 µM.

For GGLRSLGRKILRAWKKYG-NH2 [BMAP-28(1–18)], the MIC (E. coli O18:K1:H7 Bort) is listed as 2 µM, the “cytotoxic and haemolytic activities” value (mammalian cells) is listed as “virtually devoid” and the MIC (P. aeruginosa ATCC 27853) is listed as 2 µM. For the same substance, the MIC (S. aureus MRSA) was 4 to 8 µM and the “toxicity to Vero cells” value (Vero76 cells; 5 μM peptide) was “not toxic”.

For “indolicidin: a bovine cathelicidin peptide (ILPWKWPWWPWRR; ends and bridges not checked; UniProt P33046 131-143, looked up)”, the “toxicity to mice when injected i.v.” value [4] is listed as “all treated animals died”.

ILRAWKKYGPIIVPIIRI-NH2 [BMAP-28(10–27)] showed an MIC (E. coli O18:K1:H7 Bort) of 2 µM, an MIC (P. aeruginosa ATCC 27853) of 8 µM and an MIC (S. aureus MRSA) of 8 µM.

With “GRFKRFRKKFKKLFKKLSPVIPLLHL-NH2 [BMAP-27]” the MIC (E. coli O18:K1:H7 Bort) was 0.5 µM, the “MIC values in most cases” value [2] was 1 to 8 µM and the MIC values (Gram-negative species) was 1 to 2 µM. The “concentration range toxic to mammalian cells” value (mammalian cells) was “above 10 μM”, the MIC (P. aeruginosa ATCC 27853) was 1 µM and the MIC (S. aureus MRSA) was 4 µM. For the same substance, the “cytotoxicity to Vero cells” value (Vero76 cells; lowest peptide concentration tested (range 0.5–50 μM)) was “cytotoxic even at the lowest peptide concentration tested” and the LD50 (In vivo toxicity, i.v.) was 10 mg/kg.
